From ChEMBL document CHEMBL1770142, “Improvement of the synthesis and pharmacokinetic properties of chromenotriazolopyrimidine MDM2-p53 protein-protein inhibitors” (Bioorg Med Chem Lett, 2011)
Values after ≈ are worked out from the molar mass of the structure shown.

Tests used:
[1] = Solubility of the compound in phosphate buffer saline; type: physicochemical
[2] = Mean residence time in rat at 0.5 mg/kg, iv; type: ADME, organism-based; set-up: dose 0.5 mg/kg, route intravenous; details: in vivo
Summary of the method: (§1)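 Rat PK: intravenous 0.5 mg/kg in 100% DMSO; oral 2.0 mg/kg in 0.5% methylcellulose/1% Tween 80/98.5% water. Plasma profiles give MRT, Vdss and CL from the iv arm and F from the oral arm.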

[3] = Oral bioavailability in rat at 2 mg/kg; type: ADME, organism-based; details: in vivo; summary of the method: as §1
[4] = Volume of distribution at steady state in rat at 0.5 mg/kg, iv; type: ADME, organism-based; set-up: dose 0.5 mg/kg, route intravenous; details: in vivo, read-out: Vdss; summary of the method: as §1
[5] = Mean residence time in rat at 2 mg/kg, iv; type: ADME, organism-based; set-up: dose 2 mg/kg, route intravenous; details: in vivo
Summary of the method: (§2)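 Rats dosed intravenously at 2.0 mg/kg in DMSO, or orally at 5.0 mg/kg in 2% HPMC, 1% Tween 80, pH 2.2 with HCl. Plasma levels of parent and of the 4/5 conversion products were followed over time. iv parameters and oral bioavailability were taken from these profiles.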

[6] = Oral bioavailability in rat at 5 mg/kg, po; type: ADME, organism-based; details: in vivo; summary of the method: as §2
[7] = Volume of distribution at steady state in rat at 2 mg/kg, iv; type: ADME, organism-based; set-up: dose 2 mg/kg, route intravenous; details: in vivo, read-out: Vdss; summary of the method: as §2

Compound | solubility [1] [µg/mL] | MRT [2] [h] | bioavailability [3] [%] | Vd [4] [L/kg] | MRT [5] [h] | bioavailability [6] [%] | Vd [7] [L/kg]
O=C(O)CCCCN1C2=C([C@H](c3ccc(Br)cc3)n3ncnc31)[C@@H](c1ccc(Br)cc1)Oc1ccccc12 | 6.1 (≈ 9.59 µM) | 4.1 | 54 | 1.7 |  |  | 
CN1C2=C([C@H](c3ccc(Br)cc3)n3ncnc31)[C@@H](c1ccc(Br)cc1)Oc1ccccc12 | < 1 |  |  |  | 2.4 | 23 | 9.9
O=C(O)CN1C2=C([C@H](c3ccc(Br)cc3)n3ncnc31)[C@@H](c1ccc(Br)cc1)Oc1ccccc12 | 132 (≈ 222 µM) | 0.46 | 14 | 2.6 |  |  | 
